Assay: Toxicity liver stage against HepG2, at 10uM
Type: cell-based
Parameters: test concentration 10 uM, cell line HepG2-A16-CD81EGFP
Conditions: human, HepG2-A16-CD81EGFP cells; read-out: INHIBITION
In short: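 Uninfected HepG2-A16-CD81EGFP cells, 3 × 10^3 per well, 1536-well, plated on prespotted compound at 10 μM final, parasite-free screening media added to match infected plates; puromycin 10 μM positive, DMSO 0.5% negative; run in parallel with 48 h PbLuc assay at 37 °C, 5% CO2; viability by CellTiter-Glo luminescence, normalized to controls.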

SMILES | cytotoxicity at 10 µM [%]
CCC(NS(C)(=O)=O)c1ccccc1OC (stereo unspecified) | -43.1
CC1=C(c2ccc(C(C)C)cc2)S(=O)(=O)N=C1N1CCc2ccccc21 | -16.8
Cc1ccsc1C1CCCCCN1Cc1cn(C)nc1C (stereo unspecified) | -4.38
COc1cccc(CN2CC(O)CN(C(=O)C3CCC3)CC2=O)c1OC (stereo unspecified) | 4.43
Cc1cccnc1NC(=O)C1(n2cnnn2)CCCCC1 | -2.43
Cc1cc(NC(=O)Cn2ncc(SCC(N)=O)c(Cl)c2=O)ccc1Br | 15.3
Cc1nnsc1C(=O)N1CC(c2nc3ccccc3[nH]2)C1 | 4.17
Cc1nnsc1C(=O)NCc1nn(C2CCCC2)c2c1CCCC2 | -0.543
O=C(c1nc2c(s1)CCCN2C(=O)C1CC1)N1CCOCC1 | 4.96
c1cnc(N2CCO[C@H]3[C@H](OCCN4CCOCC4)CC[C@@H]32)nc1 | -10.2
CC(C)CNC(=O)N1CCC2(CCCO2)C1 (stereo unspecified) | 12.9
CN1CCCN(C(=O)c2cc3c(s2)CCN3C(=O)c2ccccc2)CC1 | 1.05
Cn1cnnc1SCc1cc2c(cc1Br)OCO2 | 6.44
O=c1cc(-c2ccccc2)nc2n1CCCCC2 | 1.36
Cc1c(C)n(Cc2ccccn2)c2nc3c(c(N)c12)CCCCCC3 | 9.15
O=C(CCSC1CCc2ccccc2NC1=O)NCCCO (stereo unspecified) | -5.65
Cc1cccc(C(=O)NCCCN2CCN(c3ccccc3)CC2)c1 | 7.67
Cc1nn(C)c2c(=O)n(C)c(NCC3CCCO3)nc12 (stereo unspecified) | 0.186
CCN1CCN(S(=O)(=O)c2cc(C)c(Cl)cc2C)CC1 | -3.89
Oc1ccc(Cl)cc1CNCc1ccccc1Cl | -0.0124
O=C(c1cnn2c(-c3ccco3)ccnc12)N1CCCCCC1 | 14.4
CNC(=O)c1cccc(CC2COCCN(Cc3ccsc3)C2)n1 (stereo unspecified) | -0.257
O=C(c1ccncc1)N1CCC(c2nc(O)cc(-c3cccnc3)n2)C1 (stereo unspecified) | -0.0788

SMILES | cytotoxicity at 10 µM [%]
NC(=O)C1(Cc2ccccc2-c2ccccc2)CCCN(CC2CC2)C1 (stereo unspecified) | 1.67
COCC(=O)Nc1ccc(Oc2ccsc2C(=O)O)cc1 | 8.12
Cc1ccnc(N2CCC(OCCN3CCCCC3)C2)n1 (stereo unspecified) | -49.4
O=S(=O)(NCCCn1cncn1)c1ccc2c(c1)OCCCO2 | 3.51
Cc1cc(NC(=O)NCc2nncn2C)ccc1OC(C)C | 6.23
CN(C)C(=O)c1ccccc1NC(=O)N[C@@H]1c2ccccc2C[C@@H]1O | -43.1
Cc1nc(CNC(=O)N2CCN(c3ccc(Cl)cn3)CC2)no1 | -13.1
COc1cccc(CC(=O)N2CCC(O)(C(F)(F)F)C2)c1 (stereo unspecified) | 1.16
Cc1cccc(CCC(=O)NCC2CCCN2c2cccnn2)c1 (stereo unspecified) | -3.96
Cc1cc(C(N)=O)ccc1NC(=O)c1nc(N2CCCCC2)ncc1Cl | -13.9
CCN1CCC(CNCc2cc(C)ccc2OC)C1 (stereo unspecified) | 17.4
CCc1ccsc1C(=O)N1CCCC(c2noc(C)n2)C1 (stereo unspecified) | 3.77
Cn1cc(CC2CCN(C(=O)NCCCc3ccc(O)cc3)C2)cn1 (stereo unspecified) | 0.557
Cc1noc(COCC(=O)N2CCCC(c3nccs3)C2)n1 (stereo unspecified) | 0.172
CCOc1cccc(COC(=O)c2cc(Cl)ccn2)n1 | -2.52
CN(C)c1ncncc1NC(=O)Cc1c[nH]c2ccc(F)cc12 | -9.74
CC(=O)Nc1nc(C(=O)NCCOc2ccc(C)cc2)cs1 | 5.35
Cc1nnc2n1CCN(Cc1c(Cl)ccc3cccnc13)C2 | 8.25
CCC(O)CN1CCN(C(=O)c2csc(COC)n2)CC1 (stereo unspecified) | 7.72
c1ccc(CC2(CNCc3ncc[nH]3)CCC2)cc1 | 0.458
Cc1ccc(OCCCNC(=O)CN(C)c2ccc(C#N)cn2)cc1 | 4.01
Cn1cnc2c1CCN(CCCOc1ccc(S(C)(=O)=O)cc1)C2 | 4.94
Cc1ccc(C2COCCN2C(=O)c2ccc(CN(C)C)cc2)o1 (stereo unspecified) | 0.692

SMILES | cytotoxicity at 10 µM [%]
Cc1cc2n(n1)CC(CNC1CCN(c3ccc(F)cc3)CC1)CN2 (stereo unspecified) | -10.3
O=C(NS(=O)(=O)c1ccccc1Cl)c1cccc2c1OCCO2 | -11
Cc1nc(CN2CCN(C)C(=O)C23CCN(CC2CCCC2)CC3)cs1 | 11
Cc1ccc2c(n1)N(C)CCN(Cc1cnn(C)c1)C2 | 3.04
c1cncc(CN2CCCC3(COCCN(c4nccs4)C3)C2)c1 (stereo unspecified) | -80.4
Cc1nc(NCC2CC2)nc2c1COCC21CCN(C(=O)C(C)(C)C)C1 (stereo unspecified) | -77.8
Cn1cccc1C(=O)N1CCc2ncnc(N3CCCC3)c2CC1 | -1.31
O=C(c1ccco1)N1CCC2(CC1)C(=O)NCCN2CC1CC1 | 4.3
CN1CC(c2ccccc2)CC2(CCN(C(=O)c3ccccc3)CC2)C1 (stereo unspecified) | -0.0342
CCCOC1CCCN(c2ncnc3c2CCN(C(=O)C2CC2)C3)C1 (stereo unspecified) | 4.84
O=C(NCc1ccc(Cl)s1)c1cc(CN2CCCC(O)C2)on1 (stereo unspecified) | -52.3
Cc1n[nH]c(C)c1CC(=O)N1CCC2(CC1)CN(C)CCN2C | 1.73
O=c1cc(-c2cc(O)cc(CCC3CCCCN3)c2)cc[nH]1 (stereo unspecified) | 0.749
CCCc1cncnc1N1CCC(NCCc2ccc(O)cc2)CC1 | 2.47
CN1CCCC(CCC(=O)N2CCc3c(nc(CC4CC4)[nH]c3=O)C2)C1 (stereo unspecified) | -8.61
CCc1csc(CNCC(=O)Nc2ccc(Cl)c(C)c2)n1 | 5.33
CNS(=O)(=O)c1ccc(CN2CCN(Cc3ncccc3C)CC2)cc1 | 8.41
CNS(=O)(=O)c1ccc(CN2CCN3CCNC(=O)C3C2)cc1 (stereo unspecified) | -6.22
CC(CCc1ncnn1Cc1cccc(Cl)c1)N1CCCC1 (stereo unspecified) | -3.03
CCc1nccn1CCC(=O)N1CC(=O)N(c2ccccc2C)CC1C (stereo unspecified) | -15
CCCS(=O)(=O)N1CCC2(CCC(=O)N(Cc3ccccc3)C2)CC1 | 11.2
COc1ncc(-c2cc(NCCN(C)C)nc3[nH]ccc23)c(OC)n1 | -20.7
CC(C)c1cc(C2CCN(Cc3cc(F)cc(F)c3)CC2)[nH]n1 | -7.46

SMILES | cytotoxicity at 10 µM [%]
Cc1cc2ncn(C[C@]3(O)CCCN4CCCC[C@@H]43)c2cc1C | -2.42
CCC(=O)N1CCCC1C(=O)N1CCC(Cc2ccc(F)cc2)CC1 (stereo unspecified) | -0.0726
CCN1CCC(N[C@@H]2CC[C@@H]2NC(=O)Cc2csc(C)n2)CC1 | 1.82
Cc1ccsc1CNc1ccccc1C(=O)N1CCNC(=O)C1 | -1.68
CN(CC1(CO)CCC1)C(=O)C1CCC(=O)N(Cc2ccc(Cl)cc2)C1 (stereo unspecified) | -11.2
Cc1nn(C)c2nc(N3CCCC3c3nccs3)sc12 (stereo unspecified) | -2.87
CN(C)CCN(Cc1ccsc1)C(=O)C1=NNC(=O)CC1 | 6.62
CCN1CCC(CC(=O)N2CCCCC2CCn2cccn2)CC1 (stereo unspecified) | -5.02
CSCC(=O)N[C@H]1CC[C@H](Nc2nccc(-c3cccnc3)n2)C1 | 9.87
CC(C)CN1C(=O)CC[C@H]2CN(C(=O)c3ncc[nH]3)CC[C@H]21 | 5.09
CCN(CC)S(=O)(=O)c1csc(C(=O)N2CCC(C(N)=O)CC2)c1 | -43.9
Cc1ccc(-c2cc(C(=O)NCCC3=CCCCC3)[nH]n2)o1 | -55.1
O=C(c1ccc[nH]1)N1CCN(CC2CCOc3ccccc3C2)CC1 (stereo unspecified) | 4.03
Cc1cc(C[S+]([O-])CC(=O)NCc2cccc(Cl)c2)no1 (stereo unspecified) | -1.56
CCc1nnc2n1CCN(C(=O)CN(CC)CC)C2 | -3.14
COC(=O)CCNC(=O)c1nnn(-c2ccc(C)cc2)c1C1CC1 | -0.121
Cc1nnc(N2CCOC(CN(C)C)C2)c(C#N)c1C (stereo unspecified) | -9.95
Cc1nc(C)n(CC2CN(CCCOc3ccccc3)CCO2)n1 (stereo unspecified) | -0.924
CCN(Cc1cccc(C)c1)Cn1nc(C)c2c(C)onc2c1=O | -1.03
Cc1ccc(-c2nc(CN3CCOC(Cn4cccn4)C3)co2)cc1 (stereo unspecified) | -5.3
O=C(Cc1ccc2c(c1)CCO2)N1CCCC1c1noc(C2CC2)n1 (stereo unspecified) | -7.71
CN(C)c1ccc(CNc2cncc(-n3cccn3)n2)cc1 | -7.31
Cc1nn(C)c(C)c1C1CCCN1Cc1nc(-c2ccco2)no1 (stereo unspecified) | -3.17

SMILES | cytotoxicity at 10 µM [%]
O=C(NCCc1cccnc1)N1CCCC1c1ccsc1 (stereo unspecified) | -6.82
Cc1cc(CN(C)C(=O)NC2CCN(Cc3ccccc3)C2)no1 (stereo unspecified) | -0.421
Cc1nc(CN(C)C2CCN(Cc3ccno3)C2)no1 (stereo unspecified) | 2.07
COc1ccccc1C1(NCc2c(C)nc3c(C)cccn23)CCCC1 | 15.2
Cc1cnc(CNC(=O)[C@@]23CCO[C@@H]2CCNC3)cn1 | -108
O=C(NC1CC1)[C@@H]1C[C@@H]2CCN(Cc3ccoc3)C[C@@H]2O1 | -103
COc1cccc(-c2noc(C3CCN(Cc4cccs4)C3)n2)c1 (stereo unspecified) | -0.192
CO[C@H]1CCN(c2ncc(F)cn2)[C@@H]2CN(Cc3ccco3)C[C@H]12 | 13.5
Cc1cnc(N2CCC3(CC2)CC(N(C)Cc2ccncc2)C3)nc1 | 8.73
COCCN1CCC2(CCCN(C(=O)c3cncn3C)C2)CC1 | -1.4
O=C(c1ccccc1)N1CCC[C@]2(C[C@@H](OCc3ccccn3)CO2)C1 | -67.5
O=C(c1cscn1)N1CC[C@@H]2[C@@H]1CCN2CC1CCOC1 (stereo partly specified) | -2.36
COCCN1CCCC12CCN(Cc1cncn1C)CC2 | 8.52
COc1ccc(CN)c(OC(F)F)c1 | -41.7
CCOc1ccccc1CN1CCc2nc3ccsc3c(=O)n2CC1 | -5.81
CN1CCC2(CC1)C(=O)N(C)c1ccc(F)cc12 | -115
C=c1cc(C)oc1=C1NC(c2c(C)ncc3c2CCNC3)=NO1 | -0.132
CCCN1C[C@@H]2CC[C@H]1CN(Cc1ccc(-n3cccn3)cc1)C2 | 5.05
CC(C)=CCN1C(=O)[C@@H]2CC[C@H]1CN(c1ncccc1C(N)=O)C2 | 6.13

— ChEMBL document CHEMBL4513216, “Probing the Open Global Health Chemical Diversity Library for Multistage-Active Starting Points for Next-Generation Antimalarials” (ACS Infect Dis, 2020)
